Active and inactive are the calls of the source. No cut-off for these calls is given here.
Key:
Huh-7 [1] = assay: Induction of apoptosis in human Huh-7 cells assessed as viable cells at 0.2 uM by Annexin V/propidium iodide staining based flow cytometric analysis (reference value: 94.83%); type: functional; conditions: read-out: Activity
Huh-7 [2] = assay: Induction of autophagy in human Huh-7 cells harboring GFP-LC3 assessed as increase in number of the autophagosome puncta at 0.2 uM after 6 hrs; type: functional, cell-based
How it was run: (§1)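 GFP-LC3-transfected cells were exposed to saline or compound for 6 h, then fixed with paraformaldehyde. Autophagosome puncta were scored by fluorescence of accumulated GFP-LC3.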

Huh-7 [3] = assay: Induction of autophagy in human Huh-7 cells assessed as decrease in m-TOR phosphorylation at 0.1 to 0.2 uM by Western blot analysis; type: functional, cell-based; conditions: dose 0.1-0.2 µM
How it was run: (§2)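 Huh-7 cells were treated with or without compound. Total protein extracts were separated by SDS-PAGE and transferred to PVDF. Membranes were probed with primary antibodies, then HRP-conjugated secondary antibody (1:10,000), and detected by enhanced chemiluminescence.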

Huh-7 [4] = assay: Induction of autophagy flux arrest in human Huh-7 cells assessed as reduction in LAMP1 at 0.2 uM by immunofluorescence staining based assay; type: functional, cell-based
How it was run: (§3)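 Huh-7 cells with or without 0.2 µM compound were immunofluorescently co-stained for LC3 (autophagosome) and LAMP1 (lysosome). Co-localization was assessed by fluorescence imaging.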

Huh-7 [5] = assay: Induction of apoptosis in human Huh-7 cells assessed as late apoptotic cells at 0.1 uM by Annexin V/propidium iodide staining based flow cytometric analysis (reference value: 3.15%); type: functional
Huh-7 [6] = assay: Induction of autophagy in human Huh-7 cells assessed as reduction in cell viability up to 72 hrs in presence of Baf-A1 by MTT assay; type: functional, cell-based; conditions: time hrs <=72
Huh-7 [7] = assay: Induction of autophagy in human Huh-7 cells assessed as increase in p62/SQSTM1 protein expression at 0.1 to 0.2 uM by Western blot analysis; type: functional, cell-based; conditions: dose 0.1-0.2 µM; how it was run: as §2
Hep 3B2 = assay: Induction of autophagy in human Hep3B cells harboring GFP-LC3 assessed as increase in number of the autophagosome puncta at 0.2 uM after 6 hrs; type: functional, cell-based; how it was run: as §1
Huh-7 [8] = assay: Antitumour activity against human Huh-7 cells xenografted in nude mouse assessed as reduction in tumour weight at […], ip up to 15 days; type: functional, organism-based; conditions: time day <=15
Huh-7 [9] = assay: Induction of autophagy flux arrest in human Huh-7 cells assessed as reduction in LC3 at 0.2 uM by immunofluorescence staining based assay; type: functional, cell-based; how it was run: as §3
Huh-7 [10] = assay: Antitumour activity against human Huh-7 cells xenografted in nude mouse assessed as decrease in p62/SQSTMI at 20 to 50 mg/kg, ip up to 15 days by immunohistochemical analysis; type: functional, organism-based; conditions: dose 20-50 mg/kg, time day <=15
How it was run: (§4)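 Tumors came from Huh-7 xenografted nude mice dosed intraperitoneally at 25 or 50 mg/Kg for 15 days. For IHC, sections underwent microwave antigen retrieval (EDTA pH 8.0 or citrate pH 6.0), then primary antibody at 37 °C for 30-40 min. HRP polymer/secondary was applied for 30 min, with DAB development and control IgG.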

Huh-7 [11] = assay: Antitumour activity against human Huh-7 cells xenografted in nude mouse assessed as decrease in Ki-67 at […], ip up to 15 days by immunohistochemical analysis; type: functional, organism-based; conditions: time day <=15
How it was run: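 Subcutaneous Huh-7 xenografts in nude mice were dosed intraperitoneally at 25 or 50 mg/kg and followed over days 1–15. For IHC, tumour sections had microwave antigen retrieval in EDTA (pH 8.0) or citrate (pH 6.0) buffer. They were incubated with primary antibody at 37 °C for 30–40 min, then secondary antibody with HRP polymer for 30 min, and developed with DAB. Normal IgG served as negative control.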

Huh-7 [12] = assay: Induction of apoptosis in human Huh-7 cells assessed as upregulation of cleaved caspase-3 protein expression at 0.1 to 0.2 uM by Western blot analysis; type: functional, cell-based; conditions: dose 0.1-0.2 µM; how it was run: as §2
[13] = Inhibition of full length human Akt1 […] mutant using GRPRTSSFAEGKK as substrate incubated for 40 mins by scintillation counting method
How it was run: (§5)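 Eurofins KinaseProfiler enzymatic assay on human Akt isoforms. IC50 values are the mean of at least three independent replicates ± standard deviation.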

Huh-7 [14] = assay: Induction of autophagy in human Huh-7 cells assessed as reduction in cathepsin B activity at 0.2 uM in presence of 3-MA; type: functional, cell-based
[15] = Effect on total AKT level in human Huh-7 cells xenografted in nude mouse at 20 to 50 mg/kg, ip up to 15 days by immunohistochemical analysis; type: ADME, organism-based; conditions: in vivo, 360 h, dose 20-50 mg/kg, time <=15 day; how it was run: as §4
Huh-7 [16] = assay: Induction of apoptosis in human Huh-7 cells assessed as early apoptotic cells at 0.2 uM by Annexin V/propidium iodide staining based flow cytometric analysis (reference value: 1.43%); type: functional
[17] = molecular target: RAC-gamma serine/threonine-protein kinase (Homo sapiens, UniProt Q9Y243, S472D); assay: Inhibition of full length human Akt3 S472D mutant using GRPRTSSFAEGKK as substrate incubated for 40 mins by scintillation counting method; how it was run: as §5
SMMC-7721 = assay: Cytotoxicity against human SMMC-7721 cells assessed as reduction in cell viability by MTT assay; type: functional, cell-based
How it was run: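 Hepatoma cells were grown in DMEM with 10% FBS and streptomycin, then treated with compounds. Viability was read by MTT.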

Huh-7 [18] = assay: Induction of autophagy in human Huh-7 cells assessed as reduction in cell viability up to 72 hrs in presence of 3-MA by MTT assay; type: functional, cell-based; conditions: time hrs <=72

RAC-gamma serine/threonine-protein kinase, sequence (Q9Y243 2-479 S472D limits assumed): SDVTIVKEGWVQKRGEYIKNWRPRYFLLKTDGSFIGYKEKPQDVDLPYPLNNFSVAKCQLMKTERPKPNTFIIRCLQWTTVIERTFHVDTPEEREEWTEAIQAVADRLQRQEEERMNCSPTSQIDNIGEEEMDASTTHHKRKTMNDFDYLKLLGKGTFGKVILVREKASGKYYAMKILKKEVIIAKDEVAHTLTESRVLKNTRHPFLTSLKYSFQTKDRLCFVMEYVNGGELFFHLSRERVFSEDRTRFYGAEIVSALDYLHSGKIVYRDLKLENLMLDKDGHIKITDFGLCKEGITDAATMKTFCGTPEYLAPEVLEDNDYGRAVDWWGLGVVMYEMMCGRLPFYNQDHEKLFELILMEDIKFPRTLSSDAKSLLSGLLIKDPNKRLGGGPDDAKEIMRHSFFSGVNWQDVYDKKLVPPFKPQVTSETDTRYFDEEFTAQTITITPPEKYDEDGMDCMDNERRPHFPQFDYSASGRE

IC50 [13]: 0.034 µM
IC50 [17]: 0.129 µM
Structure (SMILES): O=C(C(CNC1CCCC1)c1ccc(Cl)cc1)N1CCN(c2ncnc3sc4c(c23)CCC4)CC1 (stereo not given)
viability at 0.2 µM (Huh-7 [1]): 80.8%
Activity (Huh-7 [2]): Active
Activity (Huh-7 [3]): Active
Activity (Huh-7 [4]): Active
Activity (Huh-7 [5]): 7.92%
Activity (Huh-7 [6]): Active
Activity (Huh-7 [7]): Active
Activity (Hep 3B2): Active
Activity (Huh-7 [8]): Active
Activity (Huh-7 [9]): Active
Activity (Huh-7 [10]): Active
Activity (Huh-7 [11]): Active
Activity (Huh-7 [12]): Active
Activity (Huh-7 [14]): inactive
Activity [15]: Non-Toxic
Activity (Huh-7 [16]): 7.1%
IC50 (SMMC-7721): 0.386 µM
Activity (Huh-7 [18]): inactive

— ChEMBL document CHEMBL4680191, “Discovery of novel akt1 inhibitor induces autophagy associated death in hepatocellular carcinoma cells” (Eur J Med Chem, 2020)
